From PubChem BioAssay
An excerpt weighted towards active compounds, which were near 4.9% of everything screened.
STAT3 inh = inhibitors of IL-6 induced STAT3 signaling; U3A cells, IL-6 STAT3-luciferase reporter, luminescence; host cell line lacks STAT1; inhibition, % at 5.5 µM; hit rate 0.89% among 190,000; AID 862;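 active = inhibition above the mean inhibition across all screened compounds plus 3 SD, cut at about 44% in these data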;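 also: 0% = DMSO only wells and 100% = 100 µM nifuroxazide control wells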
NF-kB expr up = NF-kB expression increase, human neuronal cells; NF-kB reporter expression; active compounds read high; fold change at 12.5 µM; hit rate 1.6% among 190,000; AID 1239; in the data active = fold change above about 3.3
STAT1 inh = reduces IFN-gamma driven STAT1 reporter signal; NIH 3T3 STAT1-luciferase reporter, luminescence; inhibition, % at 5.5 µM; hit rate 0.35% among 200,000;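 active = inhibition above a set limit, the mean inhibition across all tested compounds plus 3 SD, cut at about 34% in these data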;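 also: 0% = IFN-gamma with DMSO and 100% = IFN-gamma with 300 µM nifuroxazide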
STAT1 act = STAT1 signaling activation | NIH 3T3 STAT1-luciferase reporter, IFN-gamma, luminescence; 100% = IFN-gamma alone, no compound | activation (% of control), % at 5.5 µM | hit rate 2.6% among 200,000 | AID 932;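 active = activation above the screen-wide mean activation plus 3 SD, cut at about 130% in these data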;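 also: raw ratio to IFN-gamma control signal so 100% means no change and 0% no light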
STAT3 act = activators of IL-6 induced STAT3 signaling; U3A cells, IL-6 STAT3-luciferase reporter, luminescence; 100% = signal with IL-6 EC80 alone; activation (% of control), % at 5.6 µM; hit rate 0.91% among 190,000;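 active = activation above the screen-wide mean of compound activation plus 3 SD, cut at about 130% in these data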;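 also: 0% = background luminescence of wells with medium and substrate only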
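system = STAT3-luciferase reporter U3A cells | reagent = IL-6 stimulus at 33 ng/mL final | timing = 1 h compound pre-exposure, 6 h IL-6 stimulation, 37 °C | measured by = luminescence | evaluation = % activation versus median of IL-6-stimulated wells | control set = IL-6-only wells as 100% reference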
APP 5'UTR act = activates APP 5'UTR luciferase reporter; hit rate 1% among 190,000; SH-SY5Y APP 5'UTR luciferase reporter, luminescence; zero percent = DMSO vehicle wells; activation, % at 2 µM;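 active = activation above a set limit, based on mean plus 3 SD of controls, cut at about 140% in these data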
Starred values were filed as active, the others as inactive; . = not tested or not shown.

SMILES | STAT3 inh | NF-kB expr up | STAT1 inh | STAT1 act | STAT3 act | APP 5'UTR act
O=C(Nc1nc2ccc(S(=O)(=O)N3CCCC3)cc2s1)c1cccs1 | -5 | 1.4 | -14 | 113 | 107 | 18
CCn1nnnc1SCC(=O)Nc1nc2ccc(OC)cc2s1 | 3 | 1.6 | -23 | 118 | 101 | 7
O=C(Cc1ccccc1)Nc1nonc1NC(=O)c1ccccc1 | -10 | 3.7* | 9 | 92 | 114 | 16
Cc1ccc(-c2csc(NC(=O)C3=COCCO3)n2)cc1 | -1 | 2.2 | -39 | 136* | 97 | 73
O=C(CCl)Nc1cn(-c2ccccc2)nc1-c1ccc(F)cc1 | 5 | 1 | 0 | 97 | 100 | -8
COc1ccc(C2=Nc3cccc4cccc(c34)N2)cc1 | -30 | 0.9 | 6 | 95 | 135* | 1
CSc1ccccc1C(=O)N1CCc2ccccc2C1 | 7 | 0.6 | -10 | 107 | 103 | 19
Cc1ccccc1NC(=O)N1c2ccccc2CC1C (stereo not drawn) | 15 | 1.4 | -16 | 113 | 89 | -5
CCOC(=O)c1c(NC(=O)Cn2nc(C(F)(F)F)cc2C)sc(C)c1C | 7 | 1.3 | -4 | 103 | 95 | 10
CCOc1ccc(-c2nnc(NC3=NCCCCC3)o2)cc1 | -5 | 4.1* | -19 | 118 | 109 | 122
Brc1ccccc1-n1nnc(-c2nccs2)n1 | . | 3.9* | -34 | 133* | . | 127
CCN(CC)CCn1c(NC(=O)c2ccc(C(F)(F)F)cc2)nc2ccccc21 | -5 | 1.1 | -9 | 106 | 107 | -9
COC(=O)c1sccc1-n1cccc1C(=O)C(=O)N1CCOCC1 | 0 | 1.2 | -7 | 104 | 106 | 12
COc1ccccc1Nc1ccc(S(=O)(=O)N2CCCCC2)cc1[N+](=O)[O-] | -15 | 1.2 | 7 | 94 | 109 | -5
COc1ccc(-c2nnc(NC(=O)C3CCCO3)s2)cc1 (stereo not drawn) | 3 | 1.9 | -46 | 142* | 101 | 55
CCOC(=O)CSc1nnc(CSc2nc3sc4c(c3c(=O)[nH]2)CCCC4)n1-c1ccccc1 | 2 | 1.4 | 3 | 97 | 101 | 18
COc1ccc(C(=O)CSc2nc3[nH]ncc3c(=O)[nH]2)cc1 | 0 | 1.2 | -10 | 109 | 100 | 0
COC(=O)Cc1ccc(NC(=O)c2ccc(C)c(C)c2)cc1 | 8 | 3.9* | -36 | 133* | 96 | 21
COc1ccc(C(=O)OCC(=O)c2ccc(C3CCCCC3)cc2)cc1 | 39 | 1.1 | 4 | 97 | 70 | 25
CC1(C)CC(=O)c2cnc(NC3CC3)nc2C1 | -6 | 1.1 | -6 | 104 | 107 | 4
O=c1c(Cl)c(Nc2cccc(Cl)c2)cnn1-c1nc2ccccc2s1 | 7 | 1.9 | -56 | 150* | 92 | 116
COc1ccc2nc3cccc(OC)c3nc2c1 | 3 | 0.95 | -32 | 129* | 99 | 7
Cc1ccc(/C=c2/sc3n(c2=O)CCCN=3)o1 | 14 | 2.1 | -29 | 129* | 92 | 28
Cc1ccc([N+](=O)[O-])cc1N=Nc1c(-c2ccc([N+](=O)[O-])cc2)[nH]n(C(N)=S)c1=O | 46* | 0.51 | 35* | 67 | 65 | -24
Cc1ccc(S(=O)(=O)N(Cc2ccc(Cl)cc2)c2ccccc2C(=O)NCc2ccco2)cc1 | -2 | 0.65 | -2 | 101 | 107 | 1
SMILES | STAT3 inh | NF-kB expr up | STAT1 inh | STAT1 act | STAT3 act | APP 5'UTR act
Cc1ccc(-c2csc(N/N=C/c3ccco3)n2)cc1 | 26 | 2.9 | -17 | 116 | 80 | 25
[O-][n+]1c2c(nc3c1-c1ccccc1C3O)CCCC2 (stereo not drawn) | 14 | 1.5 | -17 | 117 | 90 | 19
CN(C)/C=C1\C(=O)Nc2ccccc21 | -32 | 1.1 | 6 | 95 | 135* | .
Cc1oc(/N=C/c2ccc3c(c2)OCO3)c(C#N)c1C | -14 | 0.98 | 2 | 98 | 117 | 12
COc1ccc([N+](=O)[O-])cc1NC(=O)C(C)Sc1nc(-c2ccccc2)cs1 (stereo not drawn) | -10 | 0.76 | -7 | 106 | 104 | 10
Cc1ccc(-n2nnc(-c3nccn3C)n2)cc1 | . | 4.2* | 31 | 73 | . | 97
Cn1c2ccccc2c(=O)c2c(=O)n(-c3ccccc3)c(C3CCCCC3)nc21 | -45 | 1.1 | 0 | 100 | 134* | 11
CC(=O)c1sc(NC(=O)c2cccc(C)c2)nc1C | 22 | 5.5* | -35 | 131* | 83 | 124
CCNC(=O)CSc1nc(-c2ccc(F)cc2)cs1 | 17 | 1.8 | -21 | 117 | 92 | 23
CN(C)c1ccc(N=Cc2ccco2)cc1 | -10 | 0.87 | -55 | 150* | 112 | 153*
CCN(CC)C(=O)Cn1c(=O)c2ccccc2n2c(=S)sc(-c3cccc(C)c3)c12 | -1 | 1 | -2 | 102 | 97 | 5
COc1ccc(C(=O)N2c3ccccc3C=CC2C#N)cc1 (stereo not drawn) | 6 | 1.3 | 2 | 98 | 91 | -10
Cc1cccc2nc(CSc3ccccc3N)cn12 | 5 | 4.6* | -44 | 140* | 98 | 132
CCOC(=O)c1sc(NC(=O)c2ccc3ncsc3c2)nc1C | 32 | 2 | -50 | 148* | 74 | 83
N/C(=N\OC(=O)c1ccccc1[N+](=O)[O-])c1cccnc1 | -3 | 1.6 | -16 | 110 | 112 | 41
CCOC(=O)C(=Cc1ccc(OCc2ccc([N+](=O)[O-])cc2)c(OC)c1)C(=O)OCC | -4 | 3.6* | -21 | 113 | 112 | 10
Cc1cc(C(=O)Nc2sc(C)c(-c3ccc(F)cc3)c2C(N)=O)no1 | -1 | 0.86 | -67 | 161* | 105 | 51
Oc1ccc(Cl)cc1-c1cc(-c2ccccc2Cl)[nH]n1 | -27 | 1.1 | 1 | 99 | 126 | 11
CC1CCCC(C)N1C(=C(Cl)Cl)C(=C1SCCS1)[N+](=O)[O-] (stereo not drawn) | 11 | 0.81 | 25 | 76 | 93 | -14
Cc1ccnc(NS(=O)(=O)c2ccc(NC(=O)c3ccc([N+](=O)[O-])s3)cc2)n1 | 10 | 5.7* | 14 | 87 | 99 | 16
c1ccc(-c2ccccc2OCCCCN2CCCCCC2)cc1 | 16 | 0.49 | 13 | 89 | 93 | -2
Cc1ccc2nc(-c3ccc(NC(=S)NC4CC(C)(C)NC(C)(C)C4)cc3)sc2c1 | 7 | 1.3 | -38 | 135* | 96 | 168*
O=C(N/N=C/c1ccccc1O)C(=O)Nc1ccccn1 | 6 | 1.4 | -17 | 115 | 96 | 0
COC(=O)CN1C(=O)S/C(=C/c2cc(C)n(C)c2C)C1=O | 10 | 2.1 | -33 | 130* | 93 | 22
CCc1ccc(C(=O)Nc2ccc(OC)c(S(=O)(=O)N3CCOCC3)c2)cc1 | 16 | 0.85 | 13 | 88 | 87 | 10
